pIC50: −log10 of the molar value. Several values for one entry are separate records, joined by “and”; a condition that tells them apart may be missing. Equal entries are not always repeated. Activity calls are given as the source filed them. No cut-off for these calls is given here.
Legend:
[1] = organism: Homo sapiens; assay: Inhibition of LPS-induced TNF-alpha formation in human whole blood.; assay type: functional, organism-based
[2] = biological target: 3',5'-cyclic-AMP phosphodiesterase 4A (Homo sapiens, UniProt P27815); assay: Inhibition of human Phosphodiesterase 4A isoform using construct representing the common region of spliced variants expressed as GST-fusion proteins in Sf9 cells.
Sequence of 3',5'-cyclic-AMP phosphodiesterase 4A (P27815 whole entry, looked up, stated change not applied, the tested form may be a part, canonical isoform): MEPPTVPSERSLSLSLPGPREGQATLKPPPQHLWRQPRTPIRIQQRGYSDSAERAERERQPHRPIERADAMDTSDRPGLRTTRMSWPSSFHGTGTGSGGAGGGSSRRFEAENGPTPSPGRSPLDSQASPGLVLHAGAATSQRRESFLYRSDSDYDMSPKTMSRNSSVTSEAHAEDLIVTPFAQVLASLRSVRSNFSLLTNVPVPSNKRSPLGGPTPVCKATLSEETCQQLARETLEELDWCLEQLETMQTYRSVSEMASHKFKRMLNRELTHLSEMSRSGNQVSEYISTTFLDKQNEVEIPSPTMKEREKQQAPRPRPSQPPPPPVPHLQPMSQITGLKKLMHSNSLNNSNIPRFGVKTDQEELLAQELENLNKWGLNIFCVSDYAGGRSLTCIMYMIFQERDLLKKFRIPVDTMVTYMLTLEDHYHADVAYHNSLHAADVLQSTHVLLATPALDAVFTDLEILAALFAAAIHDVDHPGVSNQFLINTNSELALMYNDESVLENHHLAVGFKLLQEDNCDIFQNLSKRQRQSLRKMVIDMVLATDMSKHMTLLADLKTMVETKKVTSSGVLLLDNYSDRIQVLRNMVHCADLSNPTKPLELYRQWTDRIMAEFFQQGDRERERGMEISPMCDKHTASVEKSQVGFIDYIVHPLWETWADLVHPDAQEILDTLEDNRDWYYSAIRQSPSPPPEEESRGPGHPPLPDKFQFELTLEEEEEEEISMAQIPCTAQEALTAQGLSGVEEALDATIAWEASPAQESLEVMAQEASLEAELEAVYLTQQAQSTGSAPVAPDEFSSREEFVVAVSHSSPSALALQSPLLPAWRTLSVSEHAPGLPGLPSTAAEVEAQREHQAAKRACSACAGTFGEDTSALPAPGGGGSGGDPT

[3] = Half-life in Squirrel monkey; assay type: ADME; conditions: in vivo
[4] = Half-life in Dog; assay type: ADME, organism-based, Canis lupus familiaris; conditions: in vivo
[5] = Bioavailability upon oral administration of compound; assay type: ADME, organism-based; conditions: rat, in vivo
Summary of the method: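 Rat, oral dosing at 3 mg/kg in 60% PEG200; bioavailability determined, with plasma level also sampled at 6 h.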

[6] = Half-life in rat; assay type: ADME, organism-based; conditions: in vivo
[7] = Cmax in ferrets after 30mg/kg oral dose; assay type: ADME, organism-based, Mustela putorius furo; set-up: dose 30 mg/kg, route oral; conditions: ferret, in vivo
Summary of the method: (§1)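 Ferrets dosed orally at 30 mg/kg; emesis monitored, with plasma Cmax recorded.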

[8] = test system: Cavia porcellus; assay: Inhibition of the ovalbumin-induced bronchoconstriction in conscious guinea pigs after 0.5 hr pretreatment with 1 mg/kg administered intraperitoneally; assay type: functional; conditions: route intraperitoneal
[9] = (§2) Inhibition of ascaris-induced bronchoconstriction in Anaesthetized squirrel monkey after treatment with 3 mg/kg peroral dose; assay type: functional; conditions: route oral
[10] = (§3) Inhibition of ascaris-induced bronchoconstriction in Anaesthetized squirrel monkey after treatment with 0.5 mg/kg peroral dose; assay type: functional; conditions: route oral
[11] = (§4) Inhibition of ascaris-induced bronchoconstriction in Anaesthetized squirrel monkey after treatment with 1 mg/kg peroral dose; assay type: functional; conditions: route oral
[12] = as §3; assay type: functional; conditions: route oral; remark: listed apart in the source
[13] = as §4; assay type: functional; conditions: route oral; remark: listed apart in the source
[14] = as §2; assay type: functional; conditions: route oral; remark: listed apart in the source
[15] = test system: Ovis aries; assay: Inhibition of ascaris-induced bronchoconstriction in sheep after late treatment with 2 mg/kg intravenous dose
[16] = test system: Ovis aries; assay: Inhibition of ascaris-induced bronchoconstriction in sheep after early treatment with 2 mg/kg intravenous dose
[17] = test system: Mustela putorius furo; assay: Emetic effect in ferrets to maximum 30 mg/kg oral dose; assay type: functional, organism-based; set-up: dose 30 mg/kg; summary of the method: as §1
[18] = test system: Cavia porcellus; assay: Inhibition of the ovalbumin-induced bronchoconstriction in conscious guinea pigs after 4 hr pretreatment with 1 mg/kg administered intraperitoneally; assay type: functional; conditions: route intraperitoneal
[19] = test system: Ovis aries; assay: Inhibition of ascaris-induced bronchoconstriction in sheep after early treatment with 2 mg/kg intravenous dose; assay type: functional
Summary of the method: (§5)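 Sheep, ascaris-induced bronchoconstriction; 2 mg/kg given iv 2 h before challenge; percent inhibition of early and late responses.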

[20] = test system: Ovis aries; assay: Inhibition of ascaris-induced bronchoconstriction in sheep after late treatment with 2 mg/kg intravenous dose; assay type: functional; summary of the method: as §5

Cc1cc(C(O)(C(F)(F)F)C(F)(F)F)ccc1C(Cc1cc[n+]([O-])cc1)c1ccc(OC(F)F)c(OC(F)F)c1 (stereo unspecified)
pIC50 ([1]; Homo sapiens, Blood): 5.11
pIC50 [2]: 7.49

COc1ccc([C@]2(C#N)CC[C@@H](C(=O)O)CC2)cc1OC1CCCC1 [CILOMILAST]
pIC50 ([1]; Homo sapiens, Blood): 4.74

Cc1c[n+]([O-])ccc1CC(c1ccc(C(O)(C(F)(F)F)C(F)(F)F)cc1)c1ccc(OC(F)F)c(OC(F)F)c1 (single isomer, unassigned; enantiomer 2)
pIC50 [1]: 5.43
pIC50 [2]: 7.64

CC(c1cc[n+]([O-])cc1)C(c1ccc(C(O)(C(F)(F)F)C(F)(F)F)cc1)c1ccc(OC(F)F)c(OC(F)F)c1 (single isomer, unassigned; diastereomer 1)
pIC50 [1]: 4.64
pIC50 [2]: 7.41

COc1ccc([C@H](Cc2ccncc2)c2ccccc2)cc1OC1CCCC1 [CDP840]
pIC50 ([1]; Homo sapiens, Blood): 4.82
pIC50 [2]: 8.38

Cc1c[n+]([O-])ccc1CC(c1ccc(C(O)(C(F)(F)F)C(F)(F)F)cc1)c1ccc(OC(F)F)c(OC(F)F)c1 (racemic)
pIC50 [1]: 6.40
pIC50 [2]: 8.68

Cc1c[n+]([O-])ccc1CC(c1ccc(C(O)(C(F)(F)F)C(F)(F)F)cc1)c1ccc(OC(F)F)c(OC(F)F)c1 (stereo in doubt) [listing 1 of 2 here]
half-life [3]: 36 h
half-life [4]: 19 h
bioavailability [5]: 60%
half-life [6]: 10 h
Cmax [7]: 10 µM
Efficacy [8]: 82%
pIC50 [1]: 6.52
pIC50 [2]: 8.89 and 8.38
Efficacy [9]: 59%
Efficacy [10]: 26%
Efficacy [11]: 33%
Efficacy [12]: 38%
Efficacy [13]: 63%
Efficacy [14]: 100%
Efficacy [15]: 90%
Efficacy [16]: 62%

Cc1cc(CC(c2ccc(C(O)(C(F)(F)F)C(F)(F)F)cc2)c2ccc(OC(F)F)c(OC(F)F)c2)cc[n+]1[O-] (stereo unspecified)
pIC50 ([1]; Homo sapiens, Blood): 6.52
pIC50 [2]: 7.74

Cc1c[n+]([O-])ccc1CC(c1ccc(C(O)(C(F)(F)F)C(F)(F)F)cc1)c1ccc(OC(F)F)c(OC(F)F)c1 (stereo in doubt) [listing 2 of 2 here]
Emesis [17]: inactive

[O-][n+]1ccc(CC(c2ccc(C(O)(C(F)(F)F)C(F)(F)F)cc2)c2ccc(OC(F)F)c(OC(F)F)c2)c(CO)c1 (stereo unspecified)
pIC50 ([1]; Homo sapiens, Blood): 5.10
pIC50 [2]: 7.42

CCc1c[n+]([O-])ccc1CC(c1ccc(C(O)(C(F)(F)F)C(F)(F)F)cc1)c1ccc(OC(F)F)c(OC(F)F)c1 (stereo unspecified)
pIC50 ([1]; Homo sapiens, Blood): 5.41
pIC50 [2]: 7.57

Cc1cc(C(Cc2cc[n+]([O-])cc2)c2ccc(OC(F)F)c(OC(F)F)c2)ccc1C(O)(C(F)(F)F)C(F)(F)F (stereo unspecified)
pIC50 ([1]; Homo sapiens, Blood): 6.00
pIC50 [2]: 8.36

Cc1c[n+]([O-])cc(C)c1CC(c1ccc(C(O)(C(F)(F)F)C(F)(F)F)cc1)c1ccc(OC(F)F)c(OC(F)F)c1 (stereo unspecified)
pIC50 ([1]; Homo sapiens, Blood): 5.24
pIC50 [2]: 7.24

[O-][n+]1ccc(CC(c2ccc(C(O)(C(F)(F)F)C(F)(F)F)cc2)c2ccc(OC(F)F)c(OC(F)F)c2)cc1 (stereo unspecified)
half-life [3]: > 48 h
half-life [4]: > 48 h
half-life [6]: > 48 h
Emesis [17]: inactive
Cmax [7]: 14 µM
Efficacy [8]: 0%
Efficacy [18]: 58%
pIC50 ([1]; Homo sapiens, Blood): 6.15
pIC50 [2]: 8.38
Efficacy [19]: 85%
Efficacy [20]: 95%
Efficacy [9]: 96%

CC(O)c1c[n+]([O-])ccc1CC(c1ccc(C(O)(C(F)(F)F)C(F)(F)F)cc1)c1ccc(OC(F)F)c(OC(F)F)c1 (stereo unspecified)
pIC50 ([1]; Homo sapiens, Blood): 4.89
pIC50 [2]: 7.38

CC(c1cc[n+]([O-])cc1)C(c1ccc(C(O)(C(F)(F)F)C(F)(F)F)cc1)c1ccc(OC(F)F)c(OC(F)F)c1 (single isomer, unassigned; diastereomer 2)
pIC50 [1]: 5.11
pIC50 [2]: 7.41

CC(=O)c1c[n+]([O-])ccc1CC(c1ccc(C(O)(C(F)(F)F)C(F)(F)F)cc1)c1ccc(OC(F)F)c(OC(F)F)c1 (stereo unspecified)
pIC50 ([1]; Homo sapiens, Blood): 5.54
pIC50 [2]: 8.57
